Experimental findings from ChEMBL document CHEMBL1131498, “Design, synthesis, and evaluation of the multidrug resistance-reversing activity of D-glucose mimetics of hapalosin” (J Med Chem, 1998) are described below.

What is called EC50 is the concentration that produces a half-maximal response. For orientation: IC20 means the concentration needed for an effect of 20%. Low values mean greater potency, high ones weaker potency.

In brackets after ≈: the same amount, converted by molar mass.

Common to all, as to conditions: Homo sapiens
Assay [1] deals with HL-60. Put plainly: Effective concentration against HL-60/ADR cells using MRP-mediated MDR assay using 2 nM vincristine which results in 50% of the cells being killed in the presence of particular cytotoxic drug. The assay is classed as functional, cell-based. In outline:
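Human promyelocytic leukemia HL-60/ADR cells (MRP-expressing, no P-gp) given varying compound concentrations plus 2 nM vincristine for 48 h. Survival by MTS tetrazolium metabolism (CellTiter AQueous); % killed as decrease vs control cultures. Triplicates, mean ± SD; approximate concentration (μg/mL) giving 50% kill.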

The test system of assay [2] is MCF7. Put plainly: Effective concentration against MCF-7/ADR cells using P-gp-mediated MDR assay using 25 nM actinomycin D which results in 50% of the cells being killed in the presence of particular cytotoxic drug. The format is functional, cell-based. The procedure, abridged:
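MCF-7/ADR cells (from NCI, grown in RPMI 1640 + 10% FBS, 50 μg/mL gentamycin) seeded at ~15% confluency, 24 h recovery, then eight doses of compound with 25 nM actinomycin D for 48 h. Survival by sulforhodamine B staining; % killed as decrease in binding vs ethanol solvent controls. Triplicates, mean ± SD; approximate concentration (μg/mL) giving 50% kill read from curves.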

Assay [3] relates to HL-60. Nature of the assay: Inhibitory concentration against HL-60/ADR cells using MRP-mediated MDR assay using 2 nM vincristine which inhibits cell proliferation by 20% in the absence of particular cytotoxic drug. The format is functional. The procedure, abridged: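 HL-60/ADR leukemia cells (MRP-expressing) exposed 48 h to varying compound concentrations alone, PBS replacing vincristine. Viability by MTS tetrazolium metabolism (CellTiter AQueous), % decrease vs controls. Triplicates, mean ± SD; approximate concentration (μg/mL) inhibiting proliferation by 20%.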

In assay [4] the test system is MCF7. Nature of the assay: Inhibitory concentration against MCF-7/ADR cells using P-gp-mediated MDR assay using 25 nM actinomycin D which inhibits cell proliferation by 20% in the absence of particular cytotoxic drug. The format is functional. In outline: (§1)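 MCF-7/ADR cells (from NCI, RPMI 1640 + 10% FBS, 50 μg/mL gentamycin) seeded at ~15% confluency, 24 h attachment, then eight doses of compound alone (PBS in place of actinomycin D) for 48 h. Sulforhodamine B staining; % kill vs ethanol solvent controls. Triplicates, mean ± SD; approximate concentration (μg/mL) giving 20% growth inhibition.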

The test system of assay [5] is MCF7. Nature of the assay: Inhibitory concentration against MCF-7/ADR cells using P-gp-mediated MDR assay using 25 nM actinomycin D which inhibit cells proliferation by 20% in the absence of particular cytotoxic drug. The assay is classed as functional. The procedure, abridged: as §1

For `CCCCCCC[C@H]1OC(=O)C[C@@H](O)[C@H](Cc2ccccc2)N(C)C(=O)[C@H](C(C)C)OC(=O)[C@H]1C` [HAPALOSIN], the EC50 was determined as 0.7 mg/L in assay [1] and 1 mg/L in assay [2]. Besides, the concentration for an effect of 20% (IC20) in assay [3] and in assay [4] was 6 mg/L (≈ 12.3 µM) throughout.

On to `CCCCCCCO[C@@H]1[C@@H](O)[C@@H](OCc2ccccc2)O[C@H](CC(C)C)[C@H]1OC`, for which the IC20 in assay [5] was 20 mg/L (≈ 49 µM); in assay [3], > 20 mg/L. The EC50 in assay [1] came to 10 mg/L; in assay [2] it was 7 mg/L.

As to `CCCCCCCO[C@@H]1[C@@H](O)[C@@H](OCc2ccccc2)O[C@@H]2CO[C@@H](c3ccc(OC)cc3)O[C@@H]12`, the IC20 in assay [5] is 12 mg/L (≈ 24.7 µM); in assay [3], > 20 mg/L. Also, the concentration for a half-maximal effect (EC50) in assay [1] and in assay [2] was 2.5 mg/L each time.

Regarding `CCCCCCCO[C@@H]1[C@@H](OCc2ccccc2)[C@@H](OCc2ccccc2)O[C@H](CC(C)C)[C@H]1OC`, the IC20 in assay [5] and in assay [3] was > 20 mg/L each time. For the same compound, the results for the EC50 in assay [1] and in assay [2] were 18 mg/L and > 20 mg/L, respectively.

In the case of `CCCCCCCO[C@@H]1[C@@H](OCc2ccccc2)[C@@H](OCc2ccccc2)O[C@H](C=C(C)C)[C@H]1OCc1ccc(OC)cc1`, the concentration for an effect of 20% (IC20) in assay [5] and in assay [3] was > 20 mg/L each time. In addition, the 50% effective concentration (EC50) in assay [1] and in assay [2] was > 20 mg/L each time.

Consider `CCCCCCCO[C@@H]1[C@@H](OCc2ccccc2)[C@@H](OCc2ccccc2)O[C@H](CC(C)C)[C@H]1OCc1ccc(OC)cc1`, for which the 20% effect concentration (IC20) in assay [5] and in assay [3] was > 20 mg/L each time. The half-maximal effective concentration (EC50) in assay [1] and in assay [2] was > 20 mg/L throughout.

For `CCCCCCCO[C@@H]1[C@@H](OCc2ccccc2)[C@@H](OCc2ccccc2)O[C@@H]2CO[C@@H](c3ccc(OC)cc3)O[C@@H]12`, the IC20 in assay [5] and in assay [3] was > 20 mg/L each time. For the same compound, the values for the EC50 in assay [1] and in assay [2] were 2.5 mg/L and > 20 mg/L, respectively.

Take `CCCCCCCO[C@@H]1[C@@H](O)[C@@H](OCc2ccccc2)O[C@H](CO)[C@H]1O`: the IC20 in assay [5] and in assay [3] was > 20 mg/L each time. Besides, the values for the EC50 in assay [1] and in assay [2] were 10 mg/L and > 20 mg/L, respectively.

Consider `CCCCCCCO[C@@H]1[C@@H](OCc2ccccc2)[C@@H](OCc2ccccc2)O[C@H](CO)[C@H]1OCc1ccc(OC)cc1`, for which the IC20 in assay [5] and in assay [3] was 6 mg/L (≈ 10.4 µM) throughout. Besides, the EC50 in assay [1] is 1.7 mg/L; in assay [2], 3 mg/L.

Regarding `CCCCCCCO[C@@H]1[C@@H](OCc2ccccc2)[C@@H](OCc2ccccc2)O[C@H](C=O)[C@H]1OCc1ccc(OC)cc1`, the 20% effect concentration (IC20) in assay [5] came out at 5 mg/L (≈ 8.67 µM); in assay [3], 1.8 mg/L (≈ 3.12 µM). For the same compound, the EC50 worked out at 1.5 mg/L in assay [1] and 4 mg/L in assay [2].

For `COc1ccc(CCN(C)CCCC(C#N)(c2ccc(OC)c(OC)c2)C(C)C)cc1OC` (stereo unspecified) [VERAPAMIL], the IC20 in assay [5] and in assay [3] was > 20 mg/L throughout. For the same compound, the EC50 came to 1.8 mg/L in assay [1] and 1 mg/L in assay [2].

Regarding `CCCCCCCO[C@@H]1[C@@H](O)[C@@H](OCc2ccccc2)O[C@H](CC(C)C)[C@H]1OCc1ccc(OC)cc1`, the figures for the 20% effect concentration (IC20) in assay [5] and in assay [3] were 12 mg/L (≈ 23.3 µM) and > 20 mg/L, respectively. For the same compound, the half-maximal effective concentration (EC50) was 1.8 mg/L in assay [1] and 4 mg/L in assay [2].

`CCCCCCCO[C@H]1[C@H](O)[C@@H](CC(C)C)O[C@H](OCc2ccccc2)[C@@H]1OCc1ccccc1`: the IC20 is 10 mg/L (≈ 20.6 µM) in assay [5] and > 20 mg/L in assay [3]. The EC50 in assay [1] is 2.5 mg/L; in assay [2], 6 mg/L.

Take `CCCCCCCO[C@@H]1[C@@H](O)[C@@H](OCc2ccccc2)O[C@H](CC(C)C)[C@H]1O`: the IC20 in assay [5] is 12 mg/L (≈ 30.4 µM); in assay [3], > 20 mg/L. The results for the concentration for a half-maximal effect (EC50) in assay [1] and in assay [2] were 3.5 mg/L and 6 mg/L, respectively.
